Results taken from ChEMBL document CHEMBL2057189, “Functional characterization of recombinant hyoscyamine 6β-hydroxylase from Atropa belladonna” (Bioorg Med Chem, 2012).
Activity calls are given as the source filed them. No cut-off for these calls is given here.

Key:
Atropa belladonna [1] = assay: Activity at Atropa belladonna recombinant hycosamine 6beta-hydroxylase expressed in Escherichia coli assessed as hydroxylated product formation at 0.2 mM after 1 hr by ESI-MS analysis
How it was run: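 Ni-NTA-purified His-tagged AbH6H, E. coli-expressed. Analogue at 0.2 mM final replaced (−)-hyoscyamine in 50 mM Tris/HCl pH 7.6 with 0.4 mM FeSO4, 4 mM sodium ascorbate, 1 mM 2-oxoglutaric acid and 2 mg/mL catalase at 34 °C. The reaction was quenched with saturated Na2CO3 (pH ~9.5) and extracted with EtOAc. Conversion to products was checked by ESI-MS.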

Atropa belladonna [2] = assay: Inhibition of Atropa belladonna recombinant hycosamine 6beta-hydroxylase expressed in Escherichia coli using hyoscyamine as substrate assessed as inhibition of hydroxylated product formation at 0.1 mM after 1 hr by HPLC analysis
How it was run: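 Purified AbH6H was assayed in 50 mM Tris/HCl pH 7.6 with 0.4 mM FeSO4, 4 mM ascorbate, 1 mM 2-oxoglutarate, 2 mg/mL catalase and 0.2 mM (−)-hyoscyamine, plus 0.1 mM analogue, at 34 °C. After Na2CO3 quench and EtOAc extraction, 6β-hydroxyhyoscyamine was quantified by C18 HPLC (UV 210 nm, water/H3PO4–MeOH gradient). Inhibition was scored as reduced product formation.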

Atropa belladonna [3] = assay: Activity at Atropa belladonna recombinant hycosamine 6beta-hydroxylase epoxidase activity expressed in Escherichia coli assessed as scopolamine formation at 0.2 mM after 1 hr by ESI-MS analysis
How it was run: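 C-terminally His6-tagged A. belladonna H6H expressed in E. coli JM109 and Ni-NTA purified. Substrate (0.2 mM final) incubated at 34 °C in 50 mM Tris/HCl pH 7.6 with 0.4 mM FeSO4, 4 mM sodium ascorbate, 1 mM 2-oxoglutarate and 2 mg/mL catalase. Quenched with saturated Na2CO3 to pH ~9.5 and extracted with EtOAc. Products detected by ESI-MS.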

SMILES | Activity (Atropa belladonna [1]) | inhibition (Atropa belladonna [2]) | Activity (Atropa belladonna [3])
CN(C)c1ccc(CC(=O)O[C@H]2C[C@H]3CC[C@@H](C2)N3C)cc1 | Active | – | –
CN1CCC(OC(=O)Cc2ccccc2)CC1 | inactive | inactive | –
CN1[C@@H]2C=C[C@H]1C[C@@H](OC(=O)[C@H](CO)c1ccccc1)C2 | Active | – | Active
CN1C2CC[C@@H]1C[C@H](OC(=O)CCc1ccccc1)C2 (single isomer, unassigned) | inactive | inactive | –
CN1C2CC[C@@H]1C[C@H](OC(=O)c1ccccc1)C2 (single isomer, unassigned) | Active | – | –
C[N+]1(C)C2C[C@H](OC(=O)[C@H](CO)c3ccccc3)C[C@@H]1[C@H]1OC21 (single isomer, unassigned) | inactive | 7% | –
O=C(Cc1ccccc1)O[C@@H]1CC2CC[C@H](C1)O2 (single isomer, unassigned) | inactive | inactive | –
